Marks after values point to notes of the source that are not given here.
Key:
[1] = system: A549; assay: In vitro antiproliferative assay; assay type: cell-based, human; details: for mean optical densities: 48 h, SRB, 515 nm
Procedure, shortened: (§1)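 NCI-sourced cells grown in DMEM with 10% FBS, penicillin 25 U/mL and streptomycin 25 U/mL (37 °C, 5% CO2, 95% humidity). 5000–40,000 viable cells/well attached 24 h, then fresh medium with test compound at 0, 0.1, 1.0, 10 or 100 μM for 48 h. TCA-fixed (10%, 1 h RT), 0.4% SRB stain 60 min, acetic acid wash, Tris-solubilised dye read at 515 nm. GI50 and TGI calculated; triplicates, mean ± SD.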

[2] = system: K-562; assay: In vitro antiproliferative assay; assay type: cell-based, human; details: for mean optical densities: 48 h, SRB, 515 nm
Procedure, shortened: as §1

[3] = system: HOP-62; assay: In vitro antiproliferative assay; assay type: cell-based, human; details: for mean optical densities: 48 h, SRB, 515 nm
Procedure, shortened: as §1

[4] = system: MCF7; assay: In vitro antiproliferative assay; assay type: cell-based, human; details: for mean optical densities: 48 h, SRB, 515 nm
Procedure, shortened: as §1

[5] = system: five cell lines originating from human lungs; assay: In vitro antiproliferative assay; assay type: cell-based; details: read-out: IC50 range
Procedure, shortened: as §1

[6] = system: A549/ATCC; assay: In vitro antiproliferative assay; assay type: cell-based, human; details: for mean optical densities: A549/ATCC, 48 h, SRB, 515 nm
Procedure, shortened: as §1

[7] = system: NCI–H522; assay: In vitro antiproliferative assay; assay type: cell-based, human; details: for mean optical densities: 48 h, SRB, 515 nm
Procedure, shortened: as §1

[8] = system: NCI–H322 M; assay: In vitro antiproliferative assay; assay type: cell-based, human; details: 48 h; for mean optical densities: NCI–H322 M, SRB, 515 nm
Procedure, shortened: as §1

[9] = In vivo pharmacokinetics in rats; parameters: species or system Male albino Wistar rats; details: male, Wistar, rat, plasma, po, 5 mg/kg
Procedure, shortened: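 Rats were given test compound at 5 mg/kg BW orally. Blood was drawn hourly over 24 h (24 samples) into Na2EDTA tubes, and plasma was quantified by UPLC. Cmax, Tmax and AUC0-t were taken from the plasma concentration-time curve. K came from the terminal log-linear slope, and AUC0→∞ was calculated as AUC0-t + Clast/K.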

[10] = system: NCI–H226; assay: In vitro antiproliferative assay; assay type: cell-based, human; details: for mean optical densities: 48 h, SRB, 515 nm
Procedure, shortened: as §1

SMILES: CCNc1nc2ccccc2c2c(=O)c3cc(Cl)ccc3sc12 [RXn-02, 10-chloro-6-(ethylamino)-12H-thiochromeno[2,3-c] quinolin-12-one]
- mean optical densities ([1]; A549, RXn-02 0.1 μM): 1.997
- mean optical densities ([1]; A549, RXn-02 1.0 μM): 1.883
- mean optical densities ([1]; A549, RXn-02 10 μM): 1.602**
- mean optical densities ([1]; A549, RXn-02 100 μM): 1.129**
- IC50 ([1]; Homo sapiens, A549, 48 h): 48.1 µM
- IC50 ([2]; Homo sapiens, K562, 48 h): 100 µM
- mean optical densities ([2]; K-562, RXn-02 0.1 μM): 1.771
- mean optical densities ([2]; K-562, RXn-02 1.0 μM): 1.668
- mean optical densities ([2]; K-562, RXn-02 10 μM): 1.242
- mean optical densities ([2]; K-562, RXn-02 100 μM): 1.056*
- mean optical densities ([3]; HOP-62, RXn-02 0.1 μM): 1.859
- mean optical densities ([3]; HOP-62, RXn-02 1.0 μM): 1.761
- mean optical densities ([3]; HOP-62, RXn-02 10 μM): 1.463*
- mean optical densities ([3]; HOP-62, RXn-02 100 μM): 0.319***
- IC50 ([3]; Homo sapiens, HOP-62, 48 h): 13.3 µM
- IC50 ([4]; Homo sapiens, MCF7, 48 h): 0.047 µM
- mean optical densities ([4]; MCF7, RXn-02 0.1 μM): 1.083
- mean optical densities ([4]; MCF7, RXn-02 1.0 μM): 0.873
- mean optical densities ([4]; MCF7, RXn-02 10 μM): 0.735***
- mean optical densities ([4]; MCF7, RXn-02 100 μM): 0.699***
- IC50 [5]: 33.2 to 69.5 µM
- mean optical densities ([6]; RXn-02 0.1 μM): 1.997
- mean optical densities ([6]; RXn-02 1.0 μM): 1.883
- mean optical densities ([6]; RXn-02 10 μM): 1.602**
- mean optical densities ([6]; RXn-02 100 μM): 1.129**
- IC50 ([6]; Homo sapiens, A549, 48 h): 48.1 µM
- IC50 ([7]; Homo sapiens, NCI-H522, 48 h): 24.8 µM
- mean optical densities ([7]; NCI–H522, RXn-02 0.1 μM): 2.405
- mean optical densities ([7]; NCI–H522, RXn-02 1.0 μM): 2.362
- mean optical densities ([7]; NCI–H522, RXn-02 10 μM): 2.110*
- mean optical densities ([7]; NCI–H522, RXn-02 100 μM): 1.395**
- IC50 ([8]; Homo sapiens, NCI-H322M): 69.5 µM
- mean optical densities ([8]; RXn-02 0.1 μM): 1.491
- mean optical densities ([8]; RXn-02 1.0 μM): 1.386
- mean optical densities ([8]; RXn-02 10 μM): 1.209*
- mean optical densities ([8]; RXn-02 100 μM): 1.020*
- AUC(0-t) [9]: 18900 ng·h/mL
- Cmax [9]: 1760 ng/mL
- IC50 ([10]; Homo sapiens, NCI-H226, 48 h): 33.2 µM
- mean optical densities ([10]; NCI–H226, RXn-02 0.1 μM): 2.389
- mean optical densities ([10]; NCI–H226, RXn-02 1.0 μM): 2.367
- mean optical densities ([10]; NCI–H226, RXn-02 10 μM): 2.142*
- mean optical densities ([10]; NCI–H226, RXn-02 100 μM): 1.704**
